Test [1] can be described thus: inhibitors of TNFa-induced NFkB p65 translocation, primary screen, imaging, HUVEC, MLSMR starter and 10KST1 sets (AID 438;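 active = inhibition above 20% together with a positive visual image hit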;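 also: compound added about 3h40 before a 20 min TNFalpha stimulation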;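 as to inhibition: signal is the nuclear over cytoplasmic p65 intensity ratio per well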). The following applies: HUVEC TNFa-induced p65 nuclear translocation; cell count: measured here: nuclei count (cytotoxicity indicator), at 2.08 µM; inhibition: at 2 µM, stronger effect = higher value, 0% TNFa-plus-vehicle, 100% no-TNFa wells.
The nature of test [2]: endothelial E-selectin expression blockers – imaging, HUVEC, immunofluorescence, MLSMR starter and 10KST1 sets, primary screen (AID 487;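 active = visually confirmed hit in the image check and inhibition above 20%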;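 as to inhibition: signal is fraction of cell area covered by stained E-selectin grains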;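 as to nuclei count: 100% = median nuclei count of all wells on the same plate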). The note with it: HUVEC TNFalpha-induced E-selectin immunofluorescence imaging, at 2 µM; inhibition: stronger effect = higher value; nuclei count: measured here: cell number, toxicity.
Test [3] is described as follows: Primary imaging screen for DUSP6 inhibitors that restore phospho-Erk in transfected HeLa cells, chemical complementation (AID 609;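 active = compounds giving at least 50% inhibition in the cell-based MKP-3 phosphatase rescue imaging test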;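 as to inhibition: phospho-Erk level distribution per well compared with pooled transfected vehicle control wells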). The note with it: HeLa MKP-3 transfected, phospho-Erk imaging KS statistic, at 10 µM, cells stimulated with TPA for 15 min.
The target of test [4] is Dual specificity protein phosphatase 6 (Homo sapiens) (UniProt Q16828). The description is as above. The note with it: HeLa MKP-3 transfected, phospho-Erk imaging KS statistic; at 10 µM; stronger effect = higher value; cells stimulated with TPA for 15 min.
Dual specificity protein phosphatase 6 (Homo sapiens), sequence (Q16828 whole entry, looked up): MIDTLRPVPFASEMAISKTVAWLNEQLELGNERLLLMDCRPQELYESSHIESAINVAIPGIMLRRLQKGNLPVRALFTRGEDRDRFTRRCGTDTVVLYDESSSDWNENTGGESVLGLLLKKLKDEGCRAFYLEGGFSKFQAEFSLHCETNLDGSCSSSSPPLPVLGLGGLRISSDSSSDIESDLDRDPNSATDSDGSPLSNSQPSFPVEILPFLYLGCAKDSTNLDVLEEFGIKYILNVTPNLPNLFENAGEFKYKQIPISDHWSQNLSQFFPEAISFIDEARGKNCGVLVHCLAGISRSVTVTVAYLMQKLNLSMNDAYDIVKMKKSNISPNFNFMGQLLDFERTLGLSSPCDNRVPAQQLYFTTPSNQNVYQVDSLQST
Test [5] deals with Voltage-gated potassium channel subunit beta-2 (Rattus norvegicus) (UniProt P62483). Put plainly: inhibitors of rat Kvbeta2 reductase activity – biochemical, NADPH fluorescence, primary screen (AID 622;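 active = fluorescence slope higher than the sample average by over 3 SD, cut at about -0.22 in these data, passing the limit was not always enough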;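 also: slope of raw intensity against log time taken from 70 to 1610 s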). The following applies: recombinant KvBeta, 4-cyanobenzaldehyde reduction, at 10 µM, stronger effect = higher value.
Voltage-gated potassium channel subunit beta-2 (Rattus norvegicus), sequence (P62483 whole entry, looked up): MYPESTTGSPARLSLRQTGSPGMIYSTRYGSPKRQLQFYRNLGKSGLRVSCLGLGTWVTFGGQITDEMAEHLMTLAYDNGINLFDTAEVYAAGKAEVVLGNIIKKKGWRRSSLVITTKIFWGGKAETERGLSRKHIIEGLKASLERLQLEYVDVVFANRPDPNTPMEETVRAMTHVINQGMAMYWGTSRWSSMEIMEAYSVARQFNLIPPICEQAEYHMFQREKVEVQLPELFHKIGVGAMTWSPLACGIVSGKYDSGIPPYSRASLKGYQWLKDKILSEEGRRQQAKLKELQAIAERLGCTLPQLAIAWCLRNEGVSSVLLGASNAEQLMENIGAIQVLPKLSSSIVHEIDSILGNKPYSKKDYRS
The target is the same in test [6]. Put plainly: enhancers of rat Kvbeta2 NADPH turnover – biochemical, NADPH fluorescence, primary screen (AID 623;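 active = NADPH fluorescence slope more negative than the mean of all samples by about 3 SD, 99.7% confidence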;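 also: fluorescence intensity change per second fitted from 20 to 320 s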). The note with it: Recombinant KvBeta, NADPH fluorescence decrease slope, 10 min; at 10 µM; stronger effect = lower value.
The target of test [7] is Muscarinic acetylcholine receptor M4 (Homo sapiens) (UniProt P08173). The test can be described thus: M4-linked GIRK flux change, two-sided – cell-based, HEK293 M4/GIRK, thallium flux, BTC-AM, M4 allosteric agonist project, primary screen (AID 625;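 active = fluorescence slope after compound addition differing from the mean of all tested samples at 99.7% confidence, mostly higher but some lower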;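 also: thallium influx through GIRK channels coupled to M4 in HEK293 cells with BTC-AM dye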). The following applies: at 10 µM, actives lie on both sides. In outline:
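System: HEK293 cells with M4 receptor and GIRK channels | Incubation: Cells overnight at 37 °C, BTC-AM loading 1 h, reads 2 min total | Technique: Kinetic BTC-AM fluorescence sampled at 1 Hz, 10 s pre-addition baseline | Measure: Post-addition slope, 15–24 s, of baseline-normalized fluorescence | Control set: Carbachol positive, DMSO negative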

Test [8] is described as follows: inhibitors of larval lipid processing in zebrafish, primary screen, whole organism, PED6 fluorescence, gall bladder and intestine (AID 686).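 Also: larvae 5 to 7 days old with five fish per well; signal comes from phospholipase A2 cleavage of quenched PED6 carried via bile; overnight exposure to compound and PED6 before scoring.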 The following applies: Zebrafish larvae PED6 lipid processing, fluorescence scoring; screened at 20 µM (by protocol). In outline:
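Test system – live zebrafish larvae aged 5-7 days, whole organism · Buffer or medium – E3 fish medium · Reagent – quenched phospholipase substrate PED6, 100 nM final, ingested by larvae · Doses – 20 µM single dose · Incubation – overnight compound and PED6 incubation · Technique – visual fluorescence microscopy scoring of gall bladder, gut · Read-out basis – visual per-well fluorescence inhibition score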

A short description of test [9]: loss of swimming-algae plug formation – whole organism, Chlamydomonas reinhardtii, WT vs cilia-less mutant, absorbance, 96-well, primary screen (AID 463189;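 active = inhibition at or above 50% relative to wild type and mutant plate controls; inactive = inhibition below 50%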;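 also: 0% = wild type cc124 cells in DMSO and 100% = ciliumless bld1 mutant cells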). The note with it: Chlamydomonas reinhardtii gravitaxis, OD600 absorbance, 2 days; at 10 µM; stronger effect = higher value.
Where [10] appears, read: measured here: cell density z-score.
Where [11] appears, read: measured here: nuclear c-Myc green intensity z-score.
Where [12] appears, read: measured here: nuclear pErk red intensity z-score, stronger effect = higher value.

The source made the active and inactive calls.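 The calls were made as follows, unless noted: active = a full or partial loss of lipid-probe fluorescence in the fish gall bladder, intestine or both, judged by eye; inactive = no fluorescence loss, or compound toxic to the fish.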

Muscarinic acetylcholine receptor M4 (Homo sapiens), sequence (P08173 whole entry, looked up): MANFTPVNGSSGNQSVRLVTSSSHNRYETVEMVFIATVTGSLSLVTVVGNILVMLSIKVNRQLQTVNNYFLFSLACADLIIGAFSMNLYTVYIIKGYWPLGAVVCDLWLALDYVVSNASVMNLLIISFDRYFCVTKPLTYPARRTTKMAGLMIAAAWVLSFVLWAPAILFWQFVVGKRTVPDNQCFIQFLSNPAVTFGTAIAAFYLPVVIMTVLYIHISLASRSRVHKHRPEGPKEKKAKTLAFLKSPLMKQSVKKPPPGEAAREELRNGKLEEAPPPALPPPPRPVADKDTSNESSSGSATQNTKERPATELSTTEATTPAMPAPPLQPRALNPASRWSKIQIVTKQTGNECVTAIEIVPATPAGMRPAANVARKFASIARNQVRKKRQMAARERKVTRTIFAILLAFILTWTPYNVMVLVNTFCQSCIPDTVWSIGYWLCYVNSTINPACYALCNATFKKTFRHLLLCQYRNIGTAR

What is called inhibition is the drop in the measured response relative to a control, in per cent. For the compound `CC1(C)NC(=O)N(CC(O)COc2cc3ccccc3cc2C(=O)N2CCCCC2)C1=O` (stereo not drawn), in [1], the cell count amounted to 595. The inhibition in test [1] is -11.9% (inactive); in test [2], 5.9% (inactive); in test [4], 5.42% (inactive); in test [9], 33.9% (inactive). Also, in test [2], the nuclei count is 157%. Besides, the z-score in test [3] (setting [10]) is 0.439; in test [3] (setting [11]) it was 1.12; in [3] (setting [12]), -0.435. Besides, the figures for the fluorescence slope in [5] and in test [7] were -0.383 (inactive) and 0.00552 (inactive), respectively. In addition, the NADPH fluorescence slope in test [6] is 2.1e-06 (inactive). Moreover, the call in [8] was inactive.
`CC(C)(C)c1cc(-c2ccco2)c(C#N)c(SCC#N)n1`: the cell count in test [1] stood at 685. The inhibition was 6.9% (inactive) in [1], -48.1% (inactive) in test [2], -9.53% (inactive) in test [4] and -12.6% (inactive) in test [9]. The compound further showed a nuclei count in [2] of 116%. The results for the z-score in test [3] (setting [10]), in test [3] (setting [11]) and in test [3] (setting [12]) were 0.036, 0.336 and 0.596, respectively. Also, the fluorescence slope in test [5] is -0.442 (inactive); in test [7], 0.0081 (inactive). Also, the NADPH fluorescence slope in test [6] was -7.2e-05 (inactive). In addition, in [8], the call was inactive.
In the case of `O=C(CN1C(=O)c2ccccc2C1=O)OCN1C(=O)c2ccccc2C1=O`, the cell count in test [1] was determined as 494. Besides, the inhibition is -4.5% (inactive) in test [1], -52.7% (inactive) in test [2], 3.97% (inactive) in test [4] and -6.56% (inactive) in test [9]. For the same compound, in test [2], the nuclei count is 125%. Moreover, the z-score was 0.289 in test [3] (setting [10]), 0.0514 in [3] (setting [11]) and -0.238 in [3] (setting [12]). Also, the fluorescence slope in test [5] is -0.348 (inactive); in test [7] it was 0.00658 (inactive). The NADPH fluorescence slope in [6] is -2.7e-06 (inactive). In addition, the result in test [8] was inactive.
As for `C=CCn1c(=N)c(C(=O)OCC)cc2c(=O)n3cccc(C)c3nc21`, the cell count in [1] came to 614. Also, the inhibition is 5.3% (inactive) in test [1], -125% (inactive) in [2], -9.66% (inactive) in [4] and 159% (active) in test [9]. In test [2], this compound showed a nuclei count of 149%. Further, the z-score in [3] (setting [10]) is -2.08; in test [3] (setting [11]) it was 1.41; in test [3] (setting [12]), 1.9. For the same compound, the values for the fluorescence slope in test [5] and in [7] were -0.114 (inactive) and 0.00285 (inactive), respectively. Also, the NADPH fluorescence slope in [6] was -2e-05 (inactive). In test [8], the result was inactive.
On to `N#Cc1cccc(-n2c(-c3ccccc3)nnc2-c2ccccc2)c1C#N`, for which the cell count in test [1] turned out to be 587. Besides, the inhibition in [1] was -2.7% (inactive); in test [2] it was -7.1% (inactive); in [4], -7.86% (inactive); in [9], 6.01% (inactive). In test [2], the nuclei count was 99.3%. In addition, the z-score in [3] (setting [10]) was -3.17; in [3] (setting [11]), 1.25; in test [3] (setting [12]), 1.22. Also, the fluorescence slope in test [5] is -0.508 (inactive); in test [7], 0.00624 (inactive). Besides, in [6], the NADPH fluorescence slope is -6.3e-05 (inactive). For the same compound, the compound was classed as inactive in [8].
For the compound `O=C(NCc1ccccn1)c1coc(=O)c(Br)c1`, in test [1], the cell count was determined as 542. Also, the inhibition is -1% (inactive) in test [1], 22.6% (inactive) in test [2], 9.61% (inactive) in [4] and 10.6% (inactive) in test [9]. Besides, in test [2], the nuclei count is 119%. Further, the results for the z-score in [3] (setting [10]), in test [3] (setting [11]) and in [3] (setting [12]) were -0.164, 0.668 and -0.53, respectively. Further, the fluorescence slope in [5] was -0.481 (inactive); in test [7], 0.00581 (inactive). Besides, the NADPH fluorescence slope in test [6] is -4e-05 (inactive). The compound was classed as inactive in [8].
For the compound `CCOC(=O)C(C(=O)OCC)N(C#N)c1nc(SC)nc(N(C)C)n1`, the cell count in test [1] came to 607. Further, the inhibition is -2.8% (inactive) in test [1], 42.8% (inactive) in [2], 33.3% (inactive) in [4] and -15.2% (inactive) in test [9]. In addition, in test [2], the nuclei count is 86.4%. The z-score was -3.26 in [3] (setting [10]), 2.37 in test [3] (setting [11]) and 4.3 in test [3] (setting [12]). Also, the fluorescence slope is -0.457 (inactive) in test [5] and 0.00538 (inactive) in [7]. Moreover, in test [6], the NADPH fluorescence slope is -5e-05 (inactive). Moreover, in test [8], the compound was called inactive.
For `Cc1ccc(-n2[nH]c(C)c(C=Nc3cc(C)ccn3)c2=O)cc1`, the cell count in [1] is 512. The inhibition in test [1] was 3% (inactive); in test [2], 4.6% (inactive); in test [4] it was -13.3% (inactive); in test [9] it was 51.3% (active). This compound also gave a nuclei count in [2] of 87.7%. Moreover, the z-score in test [3] (setting [10]) is -0.346; in test [3] (setting [11]) it was -0.03; in [3] (setting [12]), 0.605. The figures for the fluorescence slope in [5] and in test [7] were -0.459 (inactive) and 0.0056 (inactive), respectively. For the same compound, the NADPH fluorescence slope in test [6] is -3.6e-05 (inactive). For the same compound, the outcome in [8] was inactive.
Regarding `Cc1cc(=O)oc(C)c1C(=O)NCC1CCCO1` (stereo not drawn), the cell count in test [1] worked out at 606. Further, the inhibition is 9.1% (inactive) in test [1], -24.6% (inactive) in [2], 5.35% (inactive) in test [4] and 5.07% (inactive) in test [9]. Further, in [2], the nuclei count stood at 123%. Further, the z-score amounted to 0.0605 in test [3] (setting [10]), 0.0774 in test [3] (setting [11]) and 0.0396 in test [3] (setting [12]). For the same compound, the fluorescence slope in [5] was -0.441 (inactive); in [7], 0.00527 (inactive). Besides, in test [6], the NADPH fluorescence slope was -4.3e-05 (inactive). Also, the compound was called inactive in [8].
Consider `CN1CCN(c2c3c(c(C#N)c4nc5ccccc5n24)CCCC3)CC1`, for which the cell count in [1] was 514. In addition, the inhibition was 0.8% (inactive) in test [1], -60.7% (inactive) in test [2], 5.95% (inactive) in test [4] and -10.8% (inactive) in [9]. The nuclei count in test [2] was determined as 130%. Further, the z-score was 1.3 in test [3] (setting [10]), -0.661 in [3] (setting [11]) and -1.13 in [3] (setting [12]). Also, the fluorescence slope is -0.35 (inactive) in test [5] and 0.00748 (inactive) in [7]. The NADPH fluorescence slope in [6] was -3.3e-05 (inactive). For the same compound, the compound was classed as inactive in [8].
In the case of `Clc1ccc(-n2ncc3c(NCc4ccco4)ncnc32)cc1`, the cell count in test [1] is 582. The inhibition in [1] is -17.4% (inactive); in test [2] it was 19.7% (inactive); in test [4], 19.4% (inactive); in test [9], 45.5% (inactive). The nuclei count in [2] amounted to 154%. Further, the z-score in test [3] (setting [10]) is 0.502; in test [3] (setting [11]), -0.386; in test [3] (setting [12]), 0.00112. For the same compound, the fluorescence slope in [5] is -0.339 (inactive); in test [7] it was 0.00727 (inactive). In addition, in [6], the NADPH fluorescence slope is -2.6e-05 (inactive). The result in [8] was inactive.
